Measured values from ChEMBL document CHEMBL1139315, “Search for new pharmacophores for antimalarial activity. Part II: synthesis and antimalarial activity of new 6-ureido-4-anilinoquinazolines” (Bioorg Med Chem, 2009).
≈ marks a conversion by molar mass, not a printed value.

Assays:
[1] = system: Plasmodium falciparum; assay: Antimalarial activity as schizonticidal activity after 48 hrs against chloroquine-sensitive Plasmodium falciparum 3D7; assay type: functional; conditions: 3D7, 48 h
Procedure, shortened: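 3D7 ring stages synchronized with 5% sorbitol; 3% cell suspension at 1% parasitaemia added to duplicate wells of diluted compound (DMSO stock 5 mg/mL, diluted in RPMI). Incubated at 37 °C under CO2 for more than 40 h. Giemsa-stained thin smears counted by light microscopy; MIC = lowest concentration giving 100% inhibition of schizont maturation against untreated control.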

[2] = system: Plasmodium yoelii; assay: Antimalarial activity as reduced parasitaemia against chloroquine-resistant Plasmodium yoelii infected Swiss mice (Mus musculus) at 100 mg/kg peroral dose for 4 days; assay type: functional; design: scale not given: the % may be the effect or the level left; conditions: route oral
[3] = system: Plasmodium yoelii nigeriensis; assay: (§1) Antimalarial activity as reduced parasitaemia against Plasmodium yoelii nigeriensis MDR infected Swiss mice (Mus musculus) at 100 mg/kg peroral dose […]; assay type: functional; design: scale not given: the % may be the effect or the level left; conditions: route oral
Procedure, shortened: (§2)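 Swiss mice (25 g, either sex), five per group, infected with 1 × 10^6 parasitized cells on day 0. Aqueous suspension given orally from day 0 to day 4; vehicle-only group as control. Parasitaemia read from tail-vein thin blood smears, reported as mean % parasitaemia on day 4 and day 7.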

[4] = system: Plasmodium falciparum; assay: Antimalarial activity after 72 hrs against chloroquine-sensitive Plasmodium falciparum 3D7 infected erythrocytes by MSF assay; assay type: functional, organism-based; conditions: 3D7, 72 h
Procedure, shortened: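 P. falciparum 3D7 kept in RPMI with gentamicin 40 µg/mL, Fungizone 0.25 µg/mL and 10% FBS (pH 7.2) at 37 °C under CO2. Twofold serial dilutions over seven concentrations, top 10–500 ng/mL, duplicate wells; 2.5% haematocrit, 0.5% parasitaemia; 72 h. SYBR Green I in lysis buffer (Tris pH 7.5, EDTA, saponin, Triton X-100), 1 h at room temperature, fluorescence read; IC50 by logit regression.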

[5] = Selectivity index, ratio of CC50 for african green monkey (Cercopithecus aethiops) Vero C1008 cells to IC50 for chloroquine-sensitive Plasmodium falciparum 3D7; assay type: functional
Procedure, shortened: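 Vero C1008 cells exposed to serially diluted compound, highest 100 µg/mL, for 72 h; MTT read-out; CC50 = concentration killing 50% of cells. SI = CC50/IC50, with IC50 from the SYBR Green I assay on 3D7.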

[6] = system: Plasmodium yoelii nigeriensis; assay: Antimalarial activity as reduced parasitaemia against Plasmodium yoelii nigeriensis MDR infected Swiss mice (Mus musculus) at 100 mg/kg peroral dose for 4 days; assay type: functional; design: scale not given: the % may be the effect or the level left; conditions: route oral; procedure, shortened: as §2
[7] = system: Mus musculus; assay: Toxicity against Plasmodium yoelii nigeriensis MDR infected Swiss mice (Mus musculus) assessed as death at 100 mg/kg, perorally; assay type: organism-based; design: dose 100 mg/kg, route oral; conditions: in vivo, po
[8] = system: Plasmodium yoelii nigeriensis; assay: as §1; assay type: functional; design: scale not given: the % may be the effect or the level left; conditions: route oral; procedure, shortened: as §2; remark: listed apart in the source

SMILES	MIC [1]	also measured
COc1ccc(Nc2ncnc3ccc(NC(=O)Nc4cccc(C(C)=O)c4)cc23)cc1OC	10 µg/mL (≈ 21.9 µM)	
O=C(Nc1ccc(Cl)cc1)Nc1ccc2ncnc(Nc3ccc(F)cc3)c2c1	0.5 µg/mL (≈ 1.23 µM)	Activity [2]: 1.18%; Activity [3]: 9.38%
Cc1ccc(NC(=O)Nc2ccc3ncnc(Nc4ccc(F)cc4)c3c2)cc1Cl	0.5 µg/mL (≈ 1.19 µM)	Activity [2]: 2.8%; Activity [3]: 4.06%
COc1cccc(Nc2ncnc3ccc(NC(=O)Nc4cccc(C(C)=O)c4)cc23)c1	10 µg/mL (≈ 23.4 µM)	
O=C(Nc1ccc(Br)cc1)Nc1ccc2ncnc(Nc3ccc(F)cc3)c2c1	10 µg/mL (≈ 22.1 µM)	
O=C(Nc1cc(Cl)cc(Cl)c1)Nc1ccc2ncnc(Nc3cccc(C(F)(F)F)c3)c2c1	10 µg/mL (≈ 20.3 µM)	
O=C(Nc1ccc(Cl)c(C(F)(F)F)c1)Nc1ccc2ncnc(Nc3cccc(C(F)(F)F)c3)c2c1	0.25 µg/mL (≈ 0.475 µM)	IC50 [4]: 0.0023 µg/mL (≈ 0.00437 µM); Ratio CC50/IC50 [5]: 1194; Activity [6]: 10%; Activity [3]: 30.5%
COc1cccc(Nc2ncnc3ccc(NC(=O)Nc4cccc(C#N)c4)cc23)c1	10 µg/mL (≈ 24.4 µM)	
COc1cccc(Nc2ncnc3ccc(NC(=O)Nc4ccc(C)c(Cl)c4)cc23)c1	0.5 µg/mL (≈ 1.15 µM)	
Cc1ccc(NC(=O)Nc2ccc3ncnc(Nc4cccc(C(F)(F)F)c4)c3c2)cc1Cl	10 µg/mL (≈ 21.2 µM)	
O=C(Nc1ccc(Cl)c(Cl)c1)Nc1ccc2ncnc(Nc3cccc(C(F)(F)F)c3)c2c1	0.25 µg/mL (≈ 0.508 µM)	IC50 [4]: 0.013 µg/mL (≈ 0.0264 µM); Ratio CC50/IC50 [5]: 69
Cc1ccc(Nc2ncnc3ccc(NC(=O)Nc4ccc(Br)cc4)cc23)cc1	1 µg/mL (≈ 2.23 µM)	
N#Cc1cccc(NC(=O)Nc2ccc3ncnc(Nc4cccc(C(F)(F)F)c4)c3c2)c1	1 µg/mL (≈ 2.23 µM)	
O=C(Nc1ccc(Cl)cc1)Nc1ccc2ncnc(Nc3cccc(C(F)(F)F)c3)c2c1	0.25 µg/mL (≈ 0.546 µM)	IC50 [4]: 0.0674 µg/mL (≈ 0.147 µM); Ratio CC50/IC50 [5]: 35.9
O=C(Nc1ccc(Cl)c(Cl)c1)Nc1ccc2ncnc(Nc3ccc(Cl)cc3)c2c1	0.5 µg/mL (≈ 1.09 µM)	
O=C(Nc1ccc(Cl)c(Cl)c1)Nc1ccc2ncnc(Nc3cccc(F)c3)c2c1	0.25 µg/mL (≈ 0.565 µM)	IC50 [4]: 0.0245 µg/mL (≈ 0.0554 µM); Ratio CC50/IC50 [5]: 221.5
O=C(Nc1ccc(Cl)c(C(F)(F)F)c1)Nc1ccc2ncnc(Nc3cccc(F)c3)c2c1	0.5 µg/mL (≈ 1.05 µM)	Activity [6]: 22%; Activity [3]: 14.5%
CC(=O)c1cccc(NC(=O)Nc2ccc3ncnc(Nc4ccc(C)cc4)c3c2)c1	2 µg/mL (≈ 4.86 µM)	
COc1ccc(Nc2ncnc3ccc(NC(=O)Nc4ccc(Br)cc4)cc23)cc1OC	0.5 µg/mL (≈ 1.01 µM)	Activity [6]: 26.3%; Activity [3]: 26.5%
COc1ccc(Nc2ncnc3ccc(NC(=O)Nc4ccc(C)c(Cl)c4)cc23)cc1OC	0.25 µg/mL (≈ 0.539 µM)	IC50 [4]: 0.0223 µg/mL (≈ 0.0481 µM); Ratio CC50/IC50 [5]: 449
COc1ccc(Nc2ncnc3ccc(NC(=O)Nc4cc(Cl)cc(Cl)c4)cc23)cc1OC	0.25 µg/mL (≈ 0.516 µM)	IC50 [4]: 0.0832 µg/mL (≈ 0.172 µM); Ratio CC50/IC50 [5]: 36.1; Activity [6]: 23.7%; Activity [3]: 10.75%

SMILES	MIC [1]	also measured
COc1ccc(Nc2ncnc3ccc(NC(=O)Nc4ccc(Cl)cc4)cc23)cc1OC	0.5 µg/mL (≈ 1.11 µM)	
COc1ccc(Nc2ncnc3ccc(NC(=O)Nc4ccc(Cl)c(Cl)c4)cc23)cc1	2 µg/mL (≈ 4.4 µM)	
COc1ccc(Nc2ncnc3ccc(NC(=O)Nc4ccc(C(C)=O)cc4)cc23)cc1	2 µg/mL (≈ 4.68 µM)	
N#Cc1cccc(NC(=O)Nc2ccc3ncnc(Nc4cccc(Cl)c4)c3c2)c1	0.5 µg/mL (≈ 1.21 µM)	
O=C(Nc1ccc(Cl)c(Cl)c1)Nc1ccc2ncnc(Nc3cccc(Cl)c3)c2c1	0.5 µg/mL (≈ 1.09 µM)	
O=C(Nc1ccc(Br)cc1)Nc1ccc2ncnc(Nc3cccc(C(F)(F)F)c3)c2c1	2 µg/mL (≈ 3.98 µM)	Activity [6]: 50.4%; Activity [7]: Toxic
O=C(Nc1ccc(Br)cc1)Nc1ccc2ncnc(Nc3ccccc3)c2c1	0.25 µg/mL (≈ 0.576 µM)	IC50 [4]: 0.173 µg/mL (≈ 0.399 µM); Ratio CC50/IC50 [5]: 132.5
O=C(Nc1ccc(Cl)cc1)Nc1ccc2ncnc(Nc3ccccc3)c2c1	1 µg/mL (≈ 2.57 µM)	
COc1ccc(Nc2ncnc3ccc(NC(=O)Nc4ccc(Cl)c(C(F)(F)F)c4)cc23)cc1OC	0.25 µg/mL (≈ 0.483 µM)	IC50 [4]: 0.0182 µg/mL (≈ 0.0351 µM); Ratio CC50/IC50 [5]: 345.8; Activity [6]: 0%; Activity [3]: 0.49%; Activity [8]: 99%
COc1ccc(Nc2ncnc3ccc(NC(=O)Nc4cccc(C#N)c4)cc23)cc1	2 µg/mL (≈ 4.87 µM)	
Cc1ccc(Nc2ncnc3ccc(NC(=O)Nc4cccc(C#N)c4)cc23)cc1	10 µg/mL (≈ 25.4 µM)	
Cc1ccc(Nc2ncnc3ccc(NC(=O)Nc4ccc(C)c(Cl)c4)cc23)cc1	0.5 µg/mL (≈ 1.2 µM)	Activity [2]: 3.38%; Activity [3]: 10.82%
Cc1ccc(Nc2ncnc3ccc(NC(=O)Nc4ccc(Cl)c(Cl)c4)cc23)cc1	1 µg/mL (≈ 2.28 µM)	
O=C(Nc1ccc(Cl)c(Cl)c1)Nc1ccc2ncnc(Nc3ccccc3)c2c1	10 µg/mL (≈ 23.6 µM)	
N#Cc1cccc(NC(=O)Nc2ccc3ncnc(Nc4cccc(F)c4)c3c2)c1	0.5 µg/mL (≈ 1.26 µM)	Activity [6]: 46.4%; Activity [7]: Toxic
O=C(Nc1ccc(Cl)cc1)Nc1ccc2ncnc(Nc3cccc(Cl)c3)c2c1	> 10 µg/mL	
COc1ccc(Nc2ncnc3ccc(NC(=O)Nc4ccc(Br)cc4)cc23)cc1	1 µg/mL (≈ 2.15 µM)	
Cc1ccc(NC(=O)Nc2ccc3ncnc(Nc4ccccc4)c3c2)cc1Cl	1 µg/mL (≈ 2.48 µM)	
Cc1ccc(NC(=O)Nc2ccc3ncnc(Nc4cccc(F)c4)c3c2)cc1Cl	0.25 µg/mL (≈ 0.593 µM)	IC50 [4]: 0.147 µg/mL (≈ 0.348 µM); Ratio CC50/IC50 [5]: 76.6
O=C(Nc1ccc(Br)cc1)Nc1ccc2ncnc(Nc3ccc(Cl)cc3)c2c1	1 µg/mL (≈ 2.13 µM)	
O=C(Nc1ccc(Cl)cc1)Nc1ccc2ncnc(Nc3cccc(F)c3)c2c1	0.5 µg/mL (≈ 1.23 µM)	Activity [6]: 0%; Activity [3]: 0.03%; Activity [8]: 99%

SMILES	MIC [1]	also measured
COc1ccc(Nc2ncnc3ccc(NC(=O)Nc4ccc(Cl)c(Cl)c4)cc23)cc1OC	0.25 µg/mL (≈ 0.516 µM)	IC50 [4]: 0.0807 µg/mL (≈ 0.167 µM); Ratio CC50/IC50 [5]: 74.5; Activity [6]: 41%; Activity [3]: 14%
COc1ccc(Nc2ncnc3ccc(NC(=O)Nc4cccc(C#N)c4)cc23)cc1OC	0.5 µg/mL (≈ 1.14 µM)	Activity [6]: 13.9%; Activity [3]: 23.2%
O=C(Nc1ccc(Br)cc1)Nc1ccc2ncnc(Nc3cccc(F)c3)c2c1	0.5 µg/mL (≈ 1.11 µM)	
O=C(Nc1ccc(Cl)cc1)Nc1ccc2ncnc(Nc3ccc(Cl)cc3)c2c1	0.5 µg/mL (≈ 1.18 µM)	
COc1ccc(Nc2ncnc3ccc(NC(=O)Nc4ccc(C)c(Cl)c4)cc23)cc1	0.25 µg/mL (≈ 0.576 µM)	IC50 [4]: 0.05 µg/mL (≈ 0.115 µM); Ratio CC50/IC50 [5]: 114.9
O=C(Nc1ccc(Br)cc1)Nc1ccc2ncnc(Nc3cccc(Cl)c3)c2c1	1 µg/mL (≈ 2.13 µM)	
Cc1ccc(NC(=O)Nc2ccc3ncnc(Nc4ccc(Cl)cc4)c3c2)cc1Cl	1 µg/mL (≈ 2.28 µM)	
COc1ccc(Nc2ncnc3ccc(NC(=O)Nc4cccc(C(C)=O)c4)cc23)cc1	10 µg/mL (≈ 23.4 µM)	
Cc1ccc(Nc2ncnc3ccc(NC(=O)Nc4ccc(Cl)cc4)cc23)cc1	1 µg/mL (≈ 2.48 µM)	IC50 [4]: 0.0771 µg/mL (≈ 0.191 µM); Ratio CC50/IC50 [5]: 126.3
O=C(Nc1ccc(Cl)c(Cl)c1)Nc1ccc2ncnc(Nc3ccc(F)cc3)c2c1	10 µg/mL (≈ 22.6 µM)	
COc1ccc(Nc2ncnc3ccc(NC(=O)Nc4ccc(Cl)cc4)cc23)cc1	0.25 µg/mL (≈ 0.595 µM)	IC50 [4]: 0.094 µg/mL (≈ 0.224 µM); Ratio CC50/IC50 [5]: 435.1
O=C(Nc1cc(Cl)cc(Cl)c1)Nc1ccc2ncnc(Nc3cccc(F)c3)c2c1	> 10 µg/mL	
Cc1ccc(NC(=O)Nc2ccc3ncnc(Nc4cccc(Cl)c4)c3c2)cc1Cl	10 µg/mL (≈ 22.8 µM)	
CC(=O)c1ccc(NC(=O)Nc2ccc3ncnc(Nc4ccc(C)cc4)c3c2)cc1	2 µg/mL (≈ 4.86 µM)	
N#Cc1cccc(NC(=O)Nc2ccc3ncnc(Nc4ccccc4)c3c2)c1	0.5 µg/mL (≈ 1.31 µM)	
COc1ccc(Nc2ncnc3ccc(NC(=O)Nc4ccc(C(C)=O)cc4)cc23)cc1OC	10 µg/mL (≈ 21.9 µM)	
COc1cccc(Nc2ncnc3ccc(NC(=O)Nc4ccc(Br)cc4)cc23)c1	2 µg/mL (≈ 4.31 µM)	
COc1cccc(Nc2ncnc3ccc(NC(=O)Nc4ccc(Cl)c(Cl)c4)cc23)c1	2 µg/mL (≈ 4.4 µM)	
COc1cccc(Nc2ncnc3ccc(NC(=O)Nc4ccc(C(C)=O)cc4)cc23)c1	> 10 µg/mL	
COc1cccc(Nc2ncnc3ccc(NC(=O)Nc4ccc(Cl)cc4)cc23)c1	0.25 µg/mL (≈ 0.595 µM)	IC50 [4]: 0.159 µg/mL (≈ 0.377 µM); Ratio CC50/IC50 [5]: 378.9
CCN(CC)CCCC(C)Nc1ccnc2cc(Cl)ccc12 (centres undefined) [CHLOROQUINE]	0.125 µg/mL (≈ 0.391 µM)	
